Experimental data as given in ChEMBL document CHEMBL1944546, “Structure-activity relationships of novel alkylides: 3-O-arylalkyl clarithromycin derivatives with improved antibacterial activities” (2012).
In brackets after ≈: the same amount, converted by molar mass.

What was measured:
Streptococcus pneumoniae [1] = assay: Antibacterial activity against erythromycin-susceptible Streptococcus pneumoniae ATCC 49619 by broth microdilution method; format: functional
Summary of the method: (§1)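 MIC read by broth microdilution following CLSI (2010) guidance. The clinical isolates were identified by 16S rDNA sequencing and labelled by genotype and phenotype. S. aureus ATCC 29213 and S. pneumoniae ATCC 49619 were the control strains. Azithromycin, clarithromycin and 3-OH-clarithromycin were run as reference compounds.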

Streptococcus pneumoniae [2] = assay: Antibacterial activity against penicillin-, constitutive MLS-resistant Streptococcus pneumoniae PU 11 by broth microdilution method; format: functional
Summary of the method: (§2)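 MIC by broth microdilution following CLSI (2010) recommendations, using clinical isolates identified by 16S rDNA sequencing and labelled by genotype and phenotype. S. aureus ATCC 29213 and S. pneumoniae ATCC 49619 were run as control strains, and azithromycin, clarithromycin and 3-OH-clarithromycin were tested as reference agents.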

Streptococcus pneumoniae [3] = assay: Antibacterial activity against efflux,penicillin-susceptible Streptococcus pneumoniae PU 09 by broth microdilution method; format: functional; summary of the method: as §1
Streptococcus pneumoniae [4] = assay: Antibacterial activity against penicillin-susceptible, constitutive MLS-resistant Streptococcus pneumoniae PU 27 by broth microdilution method; format: functional; summary of the method: as §2
[5] = test system: Streptococcus dysgalactiae; assay: Antibacterial activity against efflux, erythromycin-resistant Streptococcus dysgalactiae A 1 by broth microdilution method; format: functional; summary of the method: as §2
Streptococcus pyogenes [6] = assay: Antibacterial activity against constitutive MLS-resistant Streptococcus pyogenes A 2 by broth microdilution method; format: functional; summary of the method: as §2
Streptococcus pyogenes [7] = assay: Antibacterial activity against erythromycin-susceptible Streptococcus pyogenes A 3 by broth microdilution method; format: functional; summary of the method: as §1
Staphylococcus aureus [8] = assay: Antibacterial activity against erythromycin-susceptible Staphylococcus aureus ATCC 29213 by broth microdilution method; format: functional; summary of the method: as §1
Staphylococcus aureus [9] = assay: Antibacterial activity against methicillin-, constitutive MLS-resistant […] by broth microdilution method; format: functional; summary of the method: as §2
Staphylococcus aureus [10] = assay: Antibacterial activity against methicillin-susceptible, inducible MLS-resistant Staphylococcus aureus PU 64 by broth microdilution method; format: functional; summary of the method: as §2
[11] = test system: Staphylococcus haemolyticus; assay: Antibacterial activity against methicillin-resistant, coagulase-negative, constitutive MLS-resistant Staphylococcus haemolyticus PU 19 by broth microdilution method; format: functional; summary of the method: as §2
[12] = test system: Staphylococcus epidermidis; assay: Antibacterial activity against methicillin-susceptible, inducible MLS-resistant Staphylococcus epidermidis E1 by broth microdilution method; format: functional; summary of the method: as §2
[13] = test system: Staphylococcus epidermidis; assay: Antibacterial activity against methicillin-resistant, constitutive MLS-resistant Staphylococcus epidermidis E2 by broth microdilution method; format: functional; summary of the method: as §2
Staphylococcus hominis = assay: Antibacterial activity against methicillin-resistant, coagulase-negative, inducible MLS-resistant Staphylococcus hominis E3 by broth microdilution method; format: functional; summary of the method: as §2
Staphylococcus aureus [14] = assay: Antibacterial activity against methicillin-, inducible MLS-resistant Staphylococcus aureus PU 32 by broth microdilution method

Row | SMILES | MIC (Streptococcus pneumoniae [1]) [µg/mL] | MIC (Streptococcus pneumoniae [2]) [µg/mL] | MIC (Streptococcus pneumoniae [3]) [µg/mL] | MIC (Streptococcus pneumoniae [4]) [µg/mL] | MIC [5] [µg/mL] | MIC (Streptococcus pyogenes [6]) [µg/mL] | MIC (Streptococcus pyogenes [7]) [µg/mL] | MIC (Staphylococcus aureus [8]) [µg/mL] | MIC (Staphylococcus aureus [9]) [µg/mL] | MIC (Staphylococcus aureus [10]) [µg/mL] | MIC [11] [µg/mL] | MIC [12] [µg/mL] | MIC [13] [µg/mL] | MIC (Staphylococcus hominis) [µg/mL] | MIC (Staphylococcus aureus [14]) [µg/mL]
1 | CC[C@H]1OC(=O)[C@H](C)[C@@H](OC/C=C/c2cncnc2)[C@H](C)[C@@H](O[C@@H]2O[C@H](C)C[C@H](N(C)C)[C@H]2O)[C@](C)(OC)C[C@@H](C)C(=O)[C@H](C)[C@@H](O)[C@]1(C)O | 8 (≈ 11.3 µM) | 128 (≈ 181 µM) | 16 (≈ 22.6 µM) | 128 (≈ 181 µM) | 16 (≈ 22.6 µM) | > 256 | 8 (≈ 11.3 µM) | > 256 | > 256 | > 256 | > 256 | > 256 | > 256 | > 256 | > 256
2 | CC[C@H]1OC(=O)[C@H](C)[C@@H](O/C=C\Cc2cncnc2)[C@H](C)[C@@H](O[C@@H]2O[C@H](C)C[C@H](N(C)C)[C@H]2O)[C@](C)(OC)C[C@@H](C)/C(=N\OCc2ccccc2)[C@H](C)[C@H]2OC(=O)O[C@@]21C | 0.25 (≈ 0.298 µM) | 32 (≈ 38.1 µM) | 1 (≈ 1.19 µM) | 16 (≈ 19.1 µM) | – | – | – | 2 (≈ 2.38 µM) | – | – | 64 (≈ 76.3 µM) | – | – | – | 1 (≈ 1.19 µM)
3 | CC[C@H]1OC(=O)[C@H](C)[C@@H](O/C=C\Cc2cncnc2)[C@H](C)[C@@H](O[C@@H]2O[C@H](C)C[C@H](N(C)C)[C@H]2O)[C@](C)(OC)C[C@@H](C)/C(=N\O)[C@H](C)[C@@H](O)[C@]1(C)O | 0.064 (≈ 0.0885 µM) | 128 (≈ 177 µM) | 0.25 (≈ 0.346 µM) | 16 (≈ 22.1 µM) | – | – | – | 0.064 (≈ 0.0885 µM) | – | – | > 256 | – | – | – | 0.064 (≈ 0.0885 µM)
4 | CC[C@H]1OC(=O)[C@H](C)[C@@H](OCC#Cc2cncnc2)[C@H](C)[C@@H](O[C@@H]2O[C@H](C)C[C@H](N(C)C)[C@H]2O)[C@](C)(OC)C[C@@H](C)/C(=N\OCc2ccccc2Cl)[C@H](C)[C@H]2OC(=O)O[C@@]21C | 16 (≈ 18.4 µM) | 32 (≈ 36.7 µM) | – | – | – | – | – | 32 (≈ 36.7 µM) | – | – | 32 (≈ 36.7 µM) | – | – | – | 32 (≈ 36.7 µM)
5 | C=CCO[C@H]1[C@H](C)[C@@H](O[C@@H]2O[C@H](C)C[C@H](N(C)C)[C@H]2O)[C@](C)(OC)C[C@@H](C)C(=O)N[C@H](C)[C@@H](O)[C@](C)(O)[C@@H](CC)OC(=O)[C@@H]1C | > 256 | > 256 | > 256 | > 256 | – | – | – | > 256 | – | – | > 256 | – | – | – | > 256
6 | C=CCO[C@H]1[C@H](C)[C@@H](O[C@@H]2O[C@H](C)C[C@H](N(C)C)[C@H]2O)[C@](C)(OC)C[C@@H](C)/C(=N\O)[C@H](C)[C@@H](O)[C@](C)(O)[C@@H](CC)OC(=O)[C@@H]1C | 16 (≈ 24.8 µM) | > 256 | 32 (≈ 49.6 µM) | 128 (≈ 198 µM) | – | – | – | 256 (≈ 397 µM) | – | – | > 256 | – | – | – | 128 (≈ 198 µM)
7 | CC[C@H]1OC(=O)[C@H](C)[C@@H](O/C=C\Cc2cncnc2)[C@H](C)[C@@H](O[C@@H]2O[C@H](C)C[C@H](N(C)C)[C@H]2O)[C@](C)(OC)C[C@@H](C)/C(=N\OCc2ccccc2)[C@H](C)[C@@H](O)[C@]1(C)O | 2 (≈ 2.46 µM) | 64 (≈ 78.7 µM) | 2 (≈ 2.46 µM) | 32 (≈ 39.4 µM) | – | – | – | 32 (≈ 39.4 µM) | – | – | > 256 | – | – | – | 4 (≈ 4.92 µM)
8 | CC[C@H]1OC(=O)[C@H](C)[C@@H](O/C=C\Cc2cncnc2)[C@H](C)[C@@H](O[C@@H]2O[C@H](C)C[C@H](N(C)C)[C@H]2O)[C@](C)(OC)C[C@@H](C)/C(=N\OCc2ccccc2Cl)[C@H](C)[C@H]2OC(=O)O[C@@]21C | 0.25 (≈ 0.286 µM) | 32 (≈ 36.6 µM) | – | – | – | – | – | 8 (≈ 9.16 µM) | – | – | 64 (≈ 73.3 µM) | – | – | – | 32 (≈ 36.6 µM)
9 | CC[C@H]1OC(=O)[C@H](C)[C@@H](OC/C=C/c2cncnc2)[C@H](C)[C@@H](O[C@@H]2O[C@H](C)C[C@H](N(C)C)[C@H]2O)[C@](C)(OC)C[C@@H](C)/C(=N\OCc2ccccc2)[C@H](C)[C@H]2OC(=O)O[C@@]21C | 2 (≈ 2.38 µM) | 64 (≈ 76.3 µM) | 4 (≈ 4.77 µM) | 64 (≈ 76.3 µM) | – | – | – | 32 (≈ 38.1 µM) | – | – | > 256 | – | – | – | 32 (≈ 38.1 µM)
10 | CC[C@H]1OC(=O)[C@H](C)[C@@H](O)[C@H](C)[C@@H](O[C@@H]2O[C@H](C)C[C@H](N(C)C)[C@H]2O)[C@](C)(OC)C[C@@H](C)C(=O)[C@H](C)[C@@H](O)[C@]1(C)O | 64 (≈ 109 µM) | > 256 | 128 (≈ 217 µM) | 128 (≈ 217 µM) | – | – | – | > 256 | – | – | > 256 | – | – | – | > 256
11 | CC[C@H]1OC(=O)[C@H](C)[C@@H](OC/C=C/c2cncnc2)[C@H](C)[C@@H](O[C@@H]2O[C@H](C)C[C@H](N(C)C)[C@H]2O)[C@](C)(OC)C[C@@H](C)/C(=N\OCc2ccccc2Cl)[C@H](C)[C@H]2OC(=O)O[C@@]21C | 4 (≈ 4.58 µM) | 32 (≈ 36.6 µM) | – | – | – | – | – | 64 (≈ 73.3 µM) | – | – | 64 (≈ 73.3 µM) | – | – | – | 64 (≈ 73.3 µM)
12 | CC[C@H]1OC(=O)[C@H](C)[C@@H](OC/C=C/c2cccnc2)[C@H](C)[C@@H](O[C@@H]2O[C@H](C)C[C@H](N(C)C)[C@H]2O)[C@](C)(OC)C[C@@H](C)/C(=N\OCc2ccccc2Cl)[C@H](C)[C@H]2OC(=O)O[C@@]21C | 4 (≈ 4.58 µM) | 16 (≈ 18.3 µM) | 8 (≈ 9.17 µM) | 16 (≈ 18.3 µM) | – | – | – | 32 (≈ 36.7 µM) | – | – | 32 (≈ 36.7 µM) | – | – | – | 32 (≈ 36.7 µM)
13 | CC[C@H]1OC(=O)[C@H](C)[C@@H](OCC#Cc2cccnc2)[C@H](C)[C@@H](O[C@@H]2O[C@H](C)C[C@H](N(C)C)[C@H]2O)[C@](C)(OC)C[C@@H](C)/C(=N\OCc2ccccc2Cl)[C@H](C)[C@H]2OC(=O)O[C@@]21C | 16 (≈ 18.4 µM) | 32 (≈ 36.8 µM) | – | – | – | – | – | 64 (≈ 73.5 µM) | – | – | 64 (≈ 73.5 µM) | – | – | – | 64 (≈ 73.5 µM)
14 | CC[C@H]1OC(=O)[C@H](C)[C@@H](OC/C=C/c2ccc(-n3ccnc3)cc2)[C@H](C)[C@@H](O[C@@H]2O[C@H](C)C[C@H](N(C)C)[C@H]2O)[C@](C)(OC)C[C@@H](C)/C(=N\OCc2ccccc2Cl)[C@H](C)[C@H]2OC(=O)O[C@@]21C | 16 (≈ 17.1 µM) | 32 (≈ 34.1 µM) | 16 (≈ 17.1 µM) | 32 (≈ 34.1 µM) | – | – | – | 32 (≈ 34.1 µM) | – | – | 32 (≈ 34.1 µM) | – | – | – | 32 (≈ 34.1 µM)
15 | CC[C@H]1OC(=O)[C@H](C)[C@@H](OC/C=C/c2cncc3ccccc23)[C@H](C)[C@@H](O[C@@H]2O[C@H](C)C[C@H](N(C)C)[C@H]2O)[C@](C)(OC)C[C@@H](C)/C(=N\OCc2ccccc2Cl)[C@H](C)[C@H]2OC(=O)O[C@@]21C | 16 (≈ 17.3 µM) | 32 (≈ 34.7 µM) | 16 (≈ 17.3 µM) | 32 (≈ 34.7 µM) | – | – | – | 64 (≈ 69.4 µM) | – | – | 128 (≈ 139 µM) | – | – | – | 256 (≈ 277 µM)
16 | C=CCO[C@H]1[C@H](C)[C@@H](O[C@@H]2O[C@H](C)C[C@H](N(C)C)[C@H]2O)[C@](C)(OC)C[C@@H](C)C(=O)[C@H](C)[C@@H](O)[C@](C)(O)[C@@H](CC)OC(=O)[C@@H]1C | 32 (≈ 50.8 µM) | > 256 | 64 (≈ 102 µM) | 128 (≈ 203 µM) | – | – | – | > 256 | – | – | > 256 | – | – | – | 256 (≈ 406 µM)
